Measurements published in PMC7025391 (The Lancet. Oncology, 2019).
Where two headings read alike, the source gives them in different places.

Experiments:
[1] = system: patients with recurrent EOC or BC; assay: Phase 1b 3+3 dose escalation: DLTs, MTD and RP2D; type: in vivo, human
How it was run: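 Classic 3+3 design with continuous 28-day cycles: oral alpelisib q.d. plus olaparib tablets b.i.d. Levels were 250/100 mg, 250/200 mg, 300/200 mg and 200/200 mg. Escalation followed 0/3 or 1/6 DLTs in cycle 1, graded by CTCAE v4.03. DLTs were prespecified grade ≥3 treatment-related toxicities. Monitoring was weekly in cycles 1–2, then day 1 of each cycle. Six EOC patients were then expanded at the MTD.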

[2] = Pharmacokinetics: steady state Cmax of alpelisib and olaparib; type: in vivo, human; conditions: combination; for Effect of the other drug's dosing on Cmax: dose levels 0-3; for Steady state Cmax compared with monotherapy: day 8, 2 hours post dosing
How it was run: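 Blood sampled for alpelisib and olaparib levels on cycle 1 day 1 (time 0) and on days 8 and 15 at 0, 1, 2, 4 and 8 h after dosing both agents. Patients took oral alpelisib once daily and olaparib tablets twice daily, continuously on 28-day cycles, at alpelisib 200–300 mg with olaparib 100–200 mg.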

[3] = system: EOCs that are gBRCAwt but HRD positive and platinum resistant; conditions: gBRCAwt but HRD positive and platinum resistant EOC; QUADRA study; cited from earlier work
EOC patients = conditions: cited from earlier work
patients = conditions: olaparib monotherapy, SOLO1 study; cited from earlier work

| Compound | MTD and RP2D, alpelisib dose ([1]; orally once daily, combined with olaparib 200 mg twice daily) [mg] | Dose proportionality of drug exposure [2] | Effect of the other drug's dosing on Cmax [2] | Steady state Cmax compared with monotherapy [2] | Response to monotherapy [3] [%] | MTD and RP2D, olaparib dose ([1]; orally twice daily (tablet), combined with alpelisib 200 mg once daily) [mg] | Objective response rate expected from monotherapy (EOC patients; BRCAwt, platinum-resistant ovarian carcinomas, no ref given) | ORR as monotherapy (EOC patients; gBRCAwt / BRCAwt platinum resistant patients) | Expected response rate of monotherapy (EOC patients; platinum resistant gBRCAmut EOC) [%] | Expected response rate of monotherapy (EOC patients; platinum resistant gBRCAwt EOC) | Expected response rate of monotherapy (EOC patients; platinum sensitive gBRCAmut EOC) [%] | Expected response rate of monotherapy (EOC patients; platinum sensitive gBRCAwt EOC) [%] | Fatigue, share of patients (patients) [%] | Nausea, share of patients (patients) [%] | Vomiting, share of patients (patients) [%] |
| --- | --- | --- | --- | --- | --- | --- | --- | --- | --- | --- | --- | --- | --- | --- | --- |
| Cc1nc(NC(=O)N2CCC[C@H]2C(N)=O)sc1-c1ccnc(C(C)(C)C(F)(F)F)c1 [alpelisib] | 200 | increasing proportionally with increasing dose | unaffected by olaparib dosing | comparable to values when testing these agents as monotherapy | – | – | – | – | – | – | – | – | – | – | – |
| NC(=O)c1cccc2cn(-c3ccc([C@@H]4CCCNC4)cc3)nc12 [niraparib] | – | – | – | – | 10 | – | – | – | – | – | – | – | – | – | – |
| O=C(c1cc(Cc2n[nH]c(=O)c3ccccc23)ccc1F)N1CCN(C(=O)C2CC2)CC1 [olaparib] | – | increasing proportionally with increasing dose | unaffected by alpelisib dosing | comparable to values when testing these agents as monotherapy | – | 200 | 4–5% | ~ 5% | 28 | ~ 5% | ≥ 60 | 50 | 63 | 77 | 40 |
